Source: ChEMBL document CHEMBL3526054, “Substituted imidazole of 5-fluoro-2-[4-[(2-phenyl-1H-imidazol-5-yl)methyl]-1-piperazinyl]pyrimidine Inactivates cytochrome P450 2D6 by protein adduction” (Drug Metab Dispos, 2011)

How the values were obtained:
[1] = molecular target: T1, Cytochrome P450 2D6 (Homo sapiens, UniProt P10635); test: Partition ratio of […] assessed as number of molecules of compound metabolized per molecule of inactivated enzyme after 60 mins by HPLC analysis; type: ADME; conditions: recombinant enzyme, 1 h
[2] = molecular target: T1, Cytochrome P450 2D6; test: Covalent binding affinity to human CYP2D6 with P450 reductase assessed per nmol of enzyme after 60 mins by protein precipitation and scintillation counting analysis in absence of NADPH; conditions: 1 h
[3] = molecular target: T2, CYP2D6 (Homo sapiens, UniProt P10635); test: Inhibition of catalytic activity of […] assessed as loss of native heme in hemochrome at 16 uM after <15 mins by HPLC analysis in presence of NADPH; type: ADME
[4] = molecular target: T1, Cytochrome P450 2D6; test: Drug metabolism assessed as human CYP2D6 with P450 reductase-mediated retention time of metabolite by LC-MS/MS analysis in presence of NADPH; type: ADME
[5] = molecular target: T1, Cytochrome P450 2D6; test: Binding affinity to recombinant human CYP2D6 expressed in Escherichia coli co-expressing P450 reductase by spectral analysis; type: ADME; conditions: read-out: Ks
Method in brief: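 Purified recombinant CYP2D6 (from E. coli), 1 μM in 100 mM potassium phosphate pH 7.4, split between two cuvettes at room temperature. Ligand (0.05–16 μM, in water) titrated into the sample cuvette, solvent into the reference. Difference spectra recorded 350–500 nm. ΔA430–395 plotted against concentration. Ks obtained by nonlinear fit to the quadratic tight-binding equation.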

[6] = molecular target: T1, Cytochrome P450 2D6; test: Covalent binding affinity to human CYP2D6 with P450 reductase assessed per nmol of enzyme after 60 mins by protein precipitation and scintillation counting analysis in presence of NADPH; conditions: 1 h
[7] = molecular target: Cytochrome P450 2C19 (Homo sapiens, UniProt P33261); test: Drug metabolism assessed as CYP2C19 (unknown origin)-mediated retention time of metabolite by LC-MS/MS analysis in presence of NADPH; type: ADME
[8] = molecular target: T2, CYP2D6; test: Inhibition of catalytic activity of recombinant human CYP2D6 expressed in Escherichia coli co-expressing P450 reductase assessed as loss of ability to bind CO at 16 uM after <15 mins by […] in presence of NADPH; type: ADME
Method in brief: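 Purified CYP2D6 (1 μM) reconstituted with 2 μM P450 reductase, 30 μM dilauroyl-PC, catalase and SOD in 100 mM KPi pH 7.4, with 16 μM compound and an NADPH-generating system. Incubated up to 25 min. Controls lacked compound or NADPH system. Quenched with detergent buffer. Reduced-CO difference spectrum read 400–500 nm; P450 from A450–A475 (91 mM⁻¹cm⁻¹), expressed relative to time 0.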

[9] = molecular target: T2, CYP2D6; test: (§1) Inhibition of catalytic activity of recombinant human CYP2D6 expressed in Escherichia coli co-expressing P450 reductase assessed as hydroxybufuralol activity at 16 uM after <15 mins by HPLC analysis in presence of NADPH; type: ADME; conditions: probe bufuralol (hydroxybufuralol formation)
[10] = molecular target: T1, Cytochrome P450 2D6; test: Inhibition of CYP2D6 (unknown origin); type: ADME
[11] = molecular target: T2, CYP2D6; test: Inhibition of catalytic activity of recombinant human CYP2D6 expressed in Escherichia coli co-expressing P450 reductase assessed as loss of native heme in hemochrome at 16 uM after <15 mins by hemochrome assay in presence of NADPH; type: ADME
Method in brief: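 Purified CYP2D6 (1 μM) with 2 μM reductase, 30 μM dilauroyl-PC, catalase, SOD and 16 μM compound in 100 mM KPi pH 7.4, incubated 0–40 min with an NADPH-generating system. Controls lacked compound or NADPH system. Quenched in detergent buffer, then pyridine (22%) and NaOH (0.01 N, final) added. Dithionite-reduced spectrum 520–620 nm; heme from A557–A575 (32.4 mM⁻¹cm⁻¹), relative to time 0.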

[12] = molecular target: Cytochrome P450 2C9 (Homo sapiens, UniProt P11712); test: Drug metabolism assessed as CYP2C9 (unknown origin)-mediated retention time of metabolite by LC-MS/MS analysis in presence of NADPH; type: ADME
[13] = molecular target: T1, Cytochrome P450 2D6; test: as §1; type: ADME; conditions: recombinant enzyme, 0.25 h, 16 µM

T2 sequence (P10635 whole entry): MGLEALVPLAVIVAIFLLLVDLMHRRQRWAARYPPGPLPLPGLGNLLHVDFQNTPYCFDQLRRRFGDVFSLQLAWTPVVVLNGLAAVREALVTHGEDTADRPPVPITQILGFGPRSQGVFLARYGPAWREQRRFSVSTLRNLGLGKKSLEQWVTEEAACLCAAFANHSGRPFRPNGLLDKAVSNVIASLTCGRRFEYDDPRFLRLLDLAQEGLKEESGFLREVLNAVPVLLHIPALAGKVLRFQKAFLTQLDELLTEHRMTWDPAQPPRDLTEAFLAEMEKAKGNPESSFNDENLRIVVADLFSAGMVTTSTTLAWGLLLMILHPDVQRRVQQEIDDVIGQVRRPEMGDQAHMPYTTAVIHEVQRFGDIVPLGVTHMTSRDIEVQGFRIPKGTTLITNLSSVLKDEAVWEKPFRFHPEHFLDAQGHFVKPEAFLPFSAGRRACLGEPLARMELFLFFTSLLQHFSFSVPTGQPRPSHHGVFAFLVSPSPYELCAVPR
T1 sequence (P10635 whole entry): as above
Chain of Cytochrome P450 2C19 (P33261 whole entry): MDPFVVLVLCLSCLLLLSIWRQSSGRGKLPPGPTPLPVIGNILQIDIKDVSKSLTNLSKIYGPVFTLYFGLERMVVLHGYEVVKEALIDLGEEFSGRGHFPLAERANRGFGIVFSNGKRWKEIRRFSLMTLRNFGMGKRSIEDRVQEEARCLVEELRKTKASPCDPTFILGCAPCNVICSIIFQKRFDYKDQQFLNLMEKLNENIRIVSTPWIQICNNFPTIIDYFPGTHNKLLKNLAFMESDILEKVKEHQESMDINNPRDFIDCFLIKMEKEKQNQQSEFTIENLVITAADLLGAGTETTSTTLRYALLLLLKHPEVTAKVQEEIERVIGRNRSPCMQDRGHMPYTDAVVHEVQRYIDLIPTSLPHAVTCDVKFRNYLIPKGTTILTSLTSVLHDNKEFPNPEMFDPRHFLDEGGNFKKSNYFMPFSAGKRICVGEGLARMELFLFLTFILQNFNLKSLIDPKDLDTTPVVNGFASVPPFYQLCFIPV
Chain of Cytochrome P450 2C9 (P11712 whole entry): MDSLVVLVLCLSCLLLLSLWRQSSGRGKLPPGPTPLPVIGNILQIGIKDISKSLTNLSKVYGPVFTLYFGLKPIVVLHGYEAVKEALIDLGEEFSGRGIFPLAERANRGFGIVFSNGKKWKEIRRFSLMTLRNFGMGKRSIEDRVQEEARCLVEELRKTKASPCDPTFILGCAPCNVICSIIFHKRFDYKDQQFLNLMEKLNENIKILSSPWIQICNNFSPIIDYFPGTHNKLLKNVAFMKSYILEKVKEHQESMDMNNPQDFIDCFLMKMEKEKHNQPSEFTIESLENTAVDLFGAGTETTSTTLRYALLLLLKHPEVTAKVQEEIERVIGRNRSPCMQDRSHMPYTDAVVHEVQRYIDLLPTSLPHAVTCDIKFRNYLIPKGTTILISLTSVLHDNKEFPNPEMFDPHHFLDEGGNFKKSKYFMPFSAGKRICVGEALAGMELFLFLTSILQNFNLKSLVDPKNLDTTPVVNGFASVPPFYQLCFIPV

| Structure (SMILES) | Ratio [1] | PB [2] [nmol] | inhibition at 0.25 h, 16 µM [3] [%] | Retention_time [4] [min] | Kd [5] [nM] | PB [6] [nmol] | Retention_time [7] [min] | inhibition at 0.25 h, 16 µM [8] [%] | inhibition at 0.25 h, 16 µM [9] [%] | Ki [10] [nM] | inhibition at 0.25 h, 16 µM [11] [%] | Retention_time [12] [min] | inhibition (INH) [13] |
| --- | --- | --- | --- | --- | --- | --- | --- | --- | --- | --- | --- | --- | --- |
| CCc1nc(C)c(CN2CCN(c3cc(C(F)(F)F)ccn3)CC2)[nH]1 | 99 | – | – | – | – | – | – | – | – | – | – | – | – |
| Fc1cnc(N2CCN(Cc3cnc(-c4ccccc4)[nH]3)CC2)nc1 | 3 | 1.95 | 25 | 17 | 390 | 3.15 | 17 | 25 | 90 | 550 | 15 | 17 | – |
| COc1ccc2c(c1)[C@]13CCCC[C@@H]1[C@H](C2)N(C)CC3 [DEXTROMETHORPHAN] | – | – | – | – | – | – | – | – | – | – | – | – | Active |
